Measurements published in ChEMBL document CHEMBL3286094, “Synthesis and biological evaluation of novel bisbenzimidazoles as Escherichia coli topoisomerase IA inhibitors and potential antibacterial agents” (J Med Chem, 2014).
Values after ≈ are worked out from the molar mass of the structure shown. Active and inactive are the calls of the source. The rule behind the calls is not given here.

Experiments:
[1] = system: Escherichia coli; assay: Antibacterial activity against ampicillin/chloramphenicol/tetracycline/trimethoprim/ciprofloxacin-resistant Escherichia coli KK45 isolated from water source assessed as growth inhibition after 18 to 24 hrs by broth microdilution method
[2] = system: Escherichia coli; assay: Antibacterial activity against multidrug-resistant Escherichia coli IS 54 isolated from water source assessed as growth inhibition after 18 to 24 hrs by broth microdilution method; settings: IS 54, Water
[3] = system: Escherichia coli; assay: Antibacterial activity against ampicillin/trimethoprim/cefazolinl/piperacillin/cefuroxime/cefoxitine/cefepime/cefotaxime-resistant Escherichia coli KP21 isolated from water source assessed as growth inhibition after 18 to 24 hrs by broth microdilution method
[4] = system: Escherichia coli; assay: Antibacterial activity against chloroamphenicol/ampicillin/kanamycin/trimethoprim/ciprofloxacin/nalidixic acid-resistant Escherichia coli 85 assessed as growth inhibition after 18 to 24 hrs by broth microdilution method; assay type: functional
[5] = system: Escherichia coli; assay: Antibacterial activity against ampicillin/trimethoprim/nalidixic acid-resistant Escherichia coli 118 assessed as growth inhibition after 18 to 24 hrs by broth microdilution method; assay type: functional
[6] = system: Escherichia coli; assay: Antibacterial activity against tetracycline/trimethoprim-resistant Escherichia coli IST isolated from water source assessed as growth inhibition after 18 to 24 hrs by broth microdilution method
[7] = system: Escherichia coli; assay: Antibacterial activity against cefazolinl/ampicillin/piperacillin/cefuroxime/cefepime/cefotaxime/tetracycline/trimethoprim-resistant Escherichia coli KK16 isolated from water source assessed as growth inhibition after 18 to 24 hrs by broth microdilution method
[8] = system: Escherichia coli; assay: Inhibition of Escherichia coli DNA gyrase using relaxed pHOT1 plasmid DNA as substrate assessed as inhibition of DNA supercoiling up to 100 uM after 30 mins by agarose gel electrophoresis
[9] = system: Escherichia coli; assay: Bactericidal activity against ampicillin/tetracycline-resistant Escherichia coli IP18 isolated from water source by agar plating method
[10] = system: Escherichia coli; assay: Antibacterial activity against cefazolinl/ampicillin/piperacillin/cefuroxime/cefepime/cefotaxime/tetracycline/ciprofloxacin-resistant Escherichia coli NG3 isolated from water source assessed as growth inhibition after 18 to 24 hrs by broth microdilution method
[11] = system: Escherichia coli; assay: Antibacterial activity against ampicillin/chloramphenicol/ciprofloxacin/gentamicin/tetracycline-resistant Escherichia coli 401 assessed as growth inhibition after 18 to 24 hrs by broth microdilution method; assay type: functional
[12] = Inhibition of Escherichia coli DNA topoisomerase-1A using supercoiled pHOT1 plasmid DNA as substrate assessed as inhibition of DNA relaxation after 30 mins by agarose gel electrophoresis
Procedure, shortened: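 Supercoiled plasmid DNA incubated with E. coli Topo IA in the presence of compound at […]. Relaxation products were resolved by electrophoresis on 1% agarose gel.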

[13] = system: Escherichia coli; assay: Bactericidal activity against ampicillin/trimethoprim/cefazolinl/piperacillin/cefuroxime/cefoxitine/cefepime/cefotaxime-resistant Escherichia coli KP21 isolated from water source by agar plating method
[14] = system: Escherichia coli; assay: Bactericidal activity against ampicillin/chloramphenicol/tetracycline/trimethoprim/ciprofloxacin-resistant Escherichia coli KK45 isolated from water source by agar plating method
[15] = system: Escherichia coli; assay: Antibacterial activity against ampicillin/ciprofloxacin/gentamicin/tetracycline-resistant Escherichia coli 555 assessed as growth inhibition after 18 to 24 hrs by broth microdilution method; assay type: functional
[16] = system: Escherichia coli; assay: Antibacterial activity against ampicillin/tetracycline/gentamicin-resistant Escherichia coli 451 assessed as growth inhibition after 18 to 24 hrs by broth microdilution method; assay type: functional
[17] = system: Escherichia coli; assay: Antibacterial activity against ampicillin/kanamycin/trimethoprim/tetracyclin/ciprofloxacin/nalidixic acid-resistant Escherichia coli 81 assessed as growth inhibition after 18 to 24 hrs by broth microdilution method; assay type: functional
[18] = system: Escherichia coli; assay: Antibacterial activity against ampicillin/tetracycline-resistant Escherichia coli IP18 isolated from water source assessed as growth inhibition after 18 to 24 hrs by broth microdilution method
[19] = system: Escherichia coli; assay: Antibacterial activity against chloramphenicol/ampicillin/kanamycin/trimethoprim/ciprofloxacin/nalidixic acid-resistant Escherichia coli 132 assessed as growth inhibition after 18 to 24 hrs by broth microdilution method; assay type: functional
[20] = system: Escherichia coli; assay: Bactericidal activity against ampicillin/chloramphenicol/ciprofloxacin/gentamicin/tetracycline-resistant Escherichia coli 401 by agar plating method; assay type: functional
[21] = system: Escherichia coli; assay: Bactericidal activity against ampicillin/kanamycin/trimethoprim/tetracyclin/ciprofloxacin/nalidixic acid-resistant Escherichia coli 81 by agar plating method; assay type: functional
[22] = system: Escherichia coli; assay: Bactericidal activity against ampicillin/tetracycline/piperacillin-resistant Escherichia coli WB31 isolated from water source by agar plating method
[23] = system: Escherichia coli; assay: Bactericidal activity against ampicillin/trimethoprim/piperacillin-resistant Escherichia coli MKNJ isolated from water source by agar plating method
[24] = system: Escherichia coli; assay: Bactericidal activity against chloramphenicol/ampicillin/trimethoprim/ciprofloxacin/nalidixic acid-resistant Escherichia coli 59 by agar plating method; assay type: functional
[25] = species on record: Homo sapiens; assay: Inhibition of human DNA topoisomerase-1B using supercoiled pHOT1 plasmid DNA as substrate assessed as inhibition of DNA relaxation at 100 uM after 30 mins by agarose gel electrophoresis
[26] = system: Escherichia coli; assay: Antibacterial activity against Escherichia coli ATCC 25922 assessed as growth inhibition after 18 to 24 hrs by broth microdilution method; assay type: functional
[27] = system: Escherichia coli; assay: Bactericidal activity against ampicillin/ciprofloxacin/gentamicin/tetracycline-resistant Escherichia coli 555 by agar plating method; assay type: functional
[28] = system: Escherichia coli; assay: Bactericidal activity against chloramphenicol/ampicillin/kanamycin/trimethoprim/ciprofloxacin/nalidixic acid-resistant Escherichia coli 132 by agar plating method; assay type: functional
[29] = system: Escherichia coli; assay: Bactericidal activity against ampicillin/tetracycline/gentamicin-resistant Escherichia coli 451 by agar plating method; assay type: functional
[30] = system: Escherichia coli; assay: Bactericidal activity against Escherichia coli DH5[alpha] by agar plating method; assay type: functional
[31] = system: Escherichia coli; assay: Antibacterial activity against gentamicin/kanamycin/tetracycline/nalidixic acid-resistant Escherichia coli 360 assessed as growth inhibition after 18 to 24 hrs by broth microdilution method; assay type: functional
[32] = system: Escherichia coli; assay: Antibacterial activity against chloramphenicol/ampicillin/trimethoprim/ciprofloxacin/nalidixic acid-resistant Escherichia coli 59 assessed as growth inhibition after 18 to 24 hrs by broth microdilution method; assay type: functional
[33] = system: Escherichia coli; assay: Antibacterial activity against multidrug-resistant Escherichia coli IP9 isolated from water source assessed as growth inhibition after 18 to 24 hrs by broth microdilution method

COc1ccc(-c2nc3ccc(-c4nc5ccc(N6CCN(c7ccncc7)CC6)cc5[nH]4)cc3[nH]2)cc1OC
MIC50 [1]: 2 µg/mL (≈ 3.76 µM)
MIC90 [1]: 3.7 µg/mL (≈ 6.96 µM)
MIC50 [2]: 1 µg/mL (≈ 1.88 µM)
MIC90 [2]: 1.7 µg/mL (≈ 3.2 µM)
MIC50 [3]: 2 µg/mL (≈ 3.76 µM)
MIC90 [3]: 3.6 µg/mL (≈ 6.77 µM)
MIC50 [4]: 2 µg/mL (≈ 3.76 µM)
MIC90 [4]: 3.6 µg/mL (≈ 6.77 µM)
MIC50 [5]: 1 µg/mL (≈ 1.88 µM)
MIC90 [5]: 1.7 µg/mL (≈ 3.2 µM)
MIC50 [6]: 0.5 µg/mL (≈ 0.941 µM)
MIC90 [6]: 0.8 µg/mL (≈ 1.5 µM)
MIC50 [7]: 1 µg/mL (≈ 1.88 µM)
MIC90 [7]: 1.7 µg/mL (≈ 3.2 µM)
inhibition [8]: inactive
MBC [9]: 4 µg/mL (≈ 7.52 µM)
MIC50 [10]: 1 µg/mL (≈ 1.88 µM)
MIC90 [10]: 1.8 µg/mL (≈ 3.39 µM)
MIC50 [11]: 1 µg/mL (≈ 1.88 µM)
MIC90 [11]: 1.6 µg/mL (≈ 3.01 µM)
IC50 [12]: 6.2 µM
MBC [13]: 4 µg/mL (≈ 7.52 µM)
MBC [14]: 4 µg/mL (≈ 7.52 µM)
MIC50 [15]: 16 µg/mL (≈ 30.1 µM)
MIC90 [15]: 58.6 µg/mL (≈ 110 µM)
MIC50 [16]: 2 µg/mL (≈ 3.76 µM)
MIC90 [16]: 3.6 µg/mL (≈ 6.77 µM)
MIC50 [17]: 2 µg/mL (≈ 3.76 µM)
MIC90 [17]: 3.1 µg/mL (≈ 5.83 µM)
MIC50 [18]: 2 µg/mL (≈ 3.76 µM)
MIC90 [18]: 3.7 µg/mL (≈ 6.96 µM)
MIC50 [19]: 2 µg/mL (≈ 3.76 µM)
MIC90 [19]: 3.7 µg/mL (≈ 6.96 µM)
MBC [20]: 2 µg/mL (≈ 3.76 µM)
MBC [21]: 4 µg/mL (≈ 7.52 µM)
MBC [22]: 4 µg/mL (≈ 7.52 µM)
MBC [23]: 4 µg/mL (≈ 7.52 µM)
MBC [24]: 4 µg/mL (≈ 7.52 µM)
inhibition [25]: inactive
MIC50 [26]: 2 µg/mL (≈ 3.76 µM)
MIC90 [26]: 3.7 µg/mL (≈ 6.96 µM)
MBC [27]: 64 µg/mL (≈ 120 µM)
MBC [28]: 4 µg/mL (≈ 7.52 µM)
MBC [29]: 4 µg/mL (≈ 7.52 µM)
MBC [30]: 1 µg/mL (≈ 1.88 µM)
MIC50 [31]: 1 µg/mL (≈ 1.88 µM)
MIC90 [31]: 1.7 µg/mL (≈ 3.2 µM)
MIC50 [32]: 1 µg/mL (≈ 1.88 µM)
MIC90 [32]: 3.6 µg/mL (≈ 6.77 µM)
MIC50 [33]: 2 µg/mL (≈ 3.76 µM)
MIC90 [33]: 3.6 µg/mL (≈ 6.77 µM)

CCOc1ccc(-c2nc3ccc(-c4nc5ccc(N6CCN(CC)CC6)cc5[nH]4)cc3[nH]2)cc1
MIC50 [1]: 4 µg/mL (≈ 8.57 µM)
MIC90 [1]: 7.5 µg/mL (≈ 16.1 µM)
MIC50 [2]: 4 µg/mL (≈ 8.57 µM)
MIC90 [2]: 7.1 µg/mL (≈ 15.2 µM)
MIC50 [3]: 4 µg/mL (≈ 8.57 µM)
MIC90 [3]: 6.8 µg/mL (≈ 14.6 µM)
MIC50 [4]: 4 µg/mL (≈ 8.57 µM)
MIC90 [4]: 6.9 µg/mL (≈ 14.8 µM)
MIC50 [5]: 1 µg/mL (≈ 2.14 µM)
MIC90 [5]: 1.4 µg/mL (≈ 3 µM)
MIC50 [6]: 4 µg/mL (≈ 8.57 µM)
MIC90 [6]: 3.7 µg/mL (≈ 7.93 µM)
MIC50 [7]: 1 µg/mL (≈ 2.14 µM)
MIC90 [7]: 1.8 µg/mL (≈ 3.86 µM)
inhibition [8]: inactive
MBC [9]: 8 µg/mL (≈ 17.1 µM)
MIC50 [10]: 4 µg/mL (≈ 8.57 µM)
MIC90 [10]: 7.7 µg/mL (≈ 16.5 µM)
MIC50 [11]: 2 µg/mL (≈ 4.29 µM)
MIC90 [11]: 3.7 µg/mL (≈ 7.93 µM)
IC50 [12]: 5.8 µM
MBC [13]: 8 µg/mL (≈ 17.1 µM)
MBC [14]: 8 µg/mL (≈ 17.1 µM)
MIC50 [15]: 8 µg/mL (≈ 17.1 µM)
MIC90 [15]: 13.9 µg/mL (≈ 29.8 µM)
MIC50 [16]: 2 µg/mL (≈ 4.29 µM)
MIC90 [16]: 3.6 µg/mL (≈ 7.72 µM)
MIC50 [17]: 4 µg/mL (≈ 8.57 µM)
MIC90 [17]: 6.5 µg/mL (≈ 13.9 µM)
MIC50 [18]: 4 µg/mL (≈ 8.57 µM)
MIC90 [18]: 7.6 µg/mL (≈ 16.3 µM)
MIC50 [19]: 4 µg/mL (≈ 8.57 µM)
MIC90 [19]: 7.2 µg/mL (≈ 15.4 µM)
MBC [20]: 4 µg/mL (≈ 8.57 µM)
MBC [21]: 8 µg/mL (≈ 17.1 µM)
MBC [22]: 8 µg/mL (≈ 17.1 µM)
MBC [23]: 8 µg/mL (≈ 17.1 µM)
MBC [24]: 8 µg/mL (≈ 17.1 µM)
inhibition [25]: Active
MIC50 [26]: 1.78 µg/mL (≈ 3.81 µM)
MIC90 [26]: 3.1 µg/mL (≈ 6.64 µM)
MBC [27]: 16 µg/mL (≈ 34.3 µM)
MBC [28]: 8 µg/mL (≈ 17.1 µM)
MBC [29]: 4 µg/mL (≈ 8.57 µM)
MBC [30]: 1 µg/mL (≈ 2.14 µM)
MIC50 [31]: 3 µg/mL (≈ 6.43 µM)
MIC90 [31]: 58.1 µg/mL (≈ 125 µM)
MIC50 [32]: 4 µg/mL (≈ 8.57 µM)
MIC90 [32]: 7.4 µg/mL (≈ 15.9 µM)
MIC50 [33]: 4 µg/mL (≈ 8.57 µM)
MIC90 [33]: 7.2 µg/mL (≈ 15.4 µM)
